Results reported in ChEMBL document CHEMBL1127629, “Design and synthesis of RNA-specific groove-binding cations: implications for antiviral drug design” (J Med Chem, 1994).

Columns and labels:
Assay type in all cases: nucleic-acid assay
Nucleic Acid [1] = assay: Evaluated for thermal denaturation at pH 3.9 against poly(A)-poly(U) synthetic RNA oligonucleotide
In short: (§1)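 Polymer (poly(A)·poly(U) or poly(dA)·poly(dT)) at 1.0×10^-4 M in MES buffer (0.01 M MES, 0.001 M EDTA, 0.1 M NaCl), pH set with NaOH to the listed value. Compound added to a final drug:polymer phosphate ratio of 0.3. Absorbance at 260 nm followed while heating at 0.5 °C/min in 1-cm cells. ΔTm is the Tm shift of the complex versus the free polymer.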

Nucleic Acid [2] = assay: Evaluated for thermal denaturation at pH 3.9 against poly(A)-poly(dt) synthetic DNA oligonucleotide; in short: as §1
Nucleic Acid [3] = assay: Evaluated for thermal denaturation at pH 4.9 against poly(A)-poly(U) syntheticRNA oligonucleotide; in short: as §1
Nucleic Acid [4] = assay: Evaluated for thermal denaturation at pH 6.3 against poly(A)-poly(U) synthetic RNA oligonucleotide; in short: as §1
Nucleic Acid [5] = assay: Evaluated for thermal denaturation at pH 6.3 against poly(A)-poly(dt) synthetic DNA oligonucleotide; in short: as §1
Nucleic Acid [6] = assay: Evaluated for thermal denaturation at pH 4.9 against poly(A)-poly(dt synthetic DNA oligonucleotide; in short: as §1
Nucleic Acid [7] = assay: Thermal denaturation at pH 6.3 against poly(A)-poly(U) synthetic RNA oligonucleotide; in short: as §1
Nucleic Acid [8] = assay: Thermal denaturation at pH 4.9 against poly(A)-poly(dt) synthetic DNA oligonucleotide; in short: as §1

CN1CCN(CCCN2CCN(C)CC2)CC1
ΔTm (Nucleic Acid [1]): 11 | ΔTm (Nucleic Acid [2]): 0 | ΔTm (Nucleic Acid [3]): 1.3 | ΔTm (Nucleic Acid [4]): 0 | ΔTm (Nucleic Acid [5]): 0 | ΔTm (Nucleic Acid [6]): 0

C1CCN(CCCN2CCCCC2)CC1
ΔTm (Nucleic Acid [3]): 0 | ΔTm (Nucleic Acid [4]): 0 | ΔTm (Nucleic Acid [5]): 0 | ΔTm (Nucleic Acid [6]): 0

C(CN1CCC(C2=NCCN2)CC1)CN1CCC(C2=NCCN2)CC1
ΔTm (Nucleic Acid [1]): 28.7 | ΔTm (Nucleic Acid [2]): 6.1 | ΔTm (Nucleic Acid [3]): 24.5 | ΔTm (Nucleic Acid [4]): 18.1 | ΔTm (Nucleic Acid [5]): 6.1 | ΔTm (Nucleic Acid [6]): 5.6

OCC1CCN(CCCN2CCC(CO)CC2)CC1
ΔTm (Nucleic Acid [3]): 0.5 | ΔTm (Nucleic Acid [4]): 0.2 | ΔTm (Nucleic Acid [5]): 0 | ΔTm (Nucleic Acid [6]): 0.5

N#CC1CCN(CCCN2CCC(C#N)CC2)CC1
ΔTm (Nucleic Acid [3]): 0 | ΔTm (Nucleic Acid [4]): 0 | ΔTm (Nucleic Acid [5]): 0 | ΔTm (Nucleic Acid [6]): 0

c1cc(CN2CCNCC2)ccc1CN1CCNCC1
ΔTm (Nucleic Acid [4]): 0 | ΔTm (Nucleic Acid [5]): 0

c1cc(CN2CCC(C3=NCCN3)CC2)ccc1CN1CCC(C2=NCCN2)CC1
ΔTm (Nucleic Acid [1]): 23.3 | ΔTm (Nucleic Acid [2]): 8.8 | ΔTm (Nucleic Acid [3]): 20.7 | ΔTm (Nucleic Acid [4]): 16.2 | ΔTm (Nucleic Acid [5]): 8.7 | ΔTm (Nucleic Acid [6]): 9.5

c1ccc(CN2CCN(CCCN3CCN(Cc4ccccc4)CC3)CC2)cc1
ΔTm (Nucleic Acid [1]): 2.4 | ΔTm (Nucleic Acid [2]): 0.2 | ΔTm (Nucleic Acid [4]): 0 | ΔTm (Nucleic Acid [5]): 0

C1CCN(C2CCN(CCN3CCN(CCN4CCC(N5CCCCC5)CC4)CC3)CC2)CC1
ΔTm (Nucleic Acid [1]): 34.7 | ΔTm (Nucleic Acid [2]): 10.4 | ΔTm (Nucleic Acid [3]): 22.9 | ΔTm (Nucleic Acid [7]): 7.6 | ΔTm (Nucleic Acid [5]): 6.5 | ΔTm (Nucleic Acid [6]): 8.3

OC1CCN(Cc2ccc(CN3CCC(O)CC3)cc2)CC1
ΔTm (Nucleic Acid [4]): 0 | ΔTm (Nucleic Acid [5]): 0

c1cnc(N2CCN(Cc3cccc(CN4CCN(c5ncccn5)CC4)c3)CC2)nc1
ΔTm (Nucleic Acid [3]): 0 | ΔTm (Nucleic Acid [4]): 0 | ΔTm (Nucleic Acid [5]): 0 | ΔTm (Nucleic Acid [6]): 0

OCC1CCCN(CCCN2CCCC(CO)C2)C1 (centres undefined)
ΔTm (Nucleic Acid [3]): 0.9 | ΔTm (Nucleic Acid [4]): 0.4 | ΔTm (Nucleic Acid [5]): 0 | ΔTm (Nucleic Acid [6]): 0

C1CCN(C2CCN(CCCN3CCC(N4CCCCC4)CC3)CC2)CC1
ΔTm (Nucleic Acid [1]): 22.2 | ΔTm (Nucleic Acid [2]): 4.1 | ΔTm (Nucleic Acid [3]): 20.7 | ΔTm (Nucleic Acid [4]): 9.8 | ΔTm (Nucleic Acid [5]): 3.3 | ΔTm (Nucleic Acid [6]): 4.5

c1cnc(N2CCN(Cc3ccc(CN4CCN(c5ncccn5)CC4)cc3)CC2)nc1
ΔTm (Nucleic Acid [3]): 0 | ΔTm (Nucleic Acid [4]): 0 | ΔTm (Nucleic Acid [5]): 0 | ΔTm (Nucleic Acid [6]): 0

C(CC1CCNCC1)CC1CCNCC1
ΔTm (Nucleic Acid [3]): 1.2 | ΔTm (Nucleic Acid [4]): 0 | ΔTm (Nucleic Acid [5]): 0.1 | ΔTm (Nucleic Acid [6]): 0.7

c1cc(CN2CCC(N3CCCCC3)CC2)ccc1CN1CCC(N2CCCCC2)CC1
ΔTm (Nucleic Acid [1]): 17.7 | ΔTm (Nucleic Acid [2]): 5.6 | ΔTm (Nucleic Acid [3]): 15.4 | ΔTm (Nucleic Acid [8]): 6.7 | ΔTm (Nucleic Acid [4]): 8.1 | ΔTm (Nucleic Acid [5]): 3.5

c1cc(CN2CCC(N3CCCCC3)CC2)cc(CN2CCC(N3CCCCC3)CC2)c1
ΔTm (Nucleic Acid [4]): 8 | ΔTm (Nucleic Acid [5]): 3.3

c1cc(CN2CCN(Cc3ccc(CN4CCNCC4)cc3)CC2)ccc1CN1CCNCC1
ΔTm (Nucleic Acid [1]): 29.3 | ΔTm (Nucleic Acid [2]): 12 | ΔTm (Nucleic Acid [3]): 15.7 | ΔTm (Nucleic Acid [4]): 0 | ΔTm (Nucleic Acid [5]): 2.3 | ΔTm (Nucleic Acid [6]): 5.1

C1CCN(CCN2CCN(CCN3CCCCC3)CC2)CC1
ΔTm (Nucleic Acid [3]): 0.3 | ΔTm (Nucleic Acid [4]): 0 | ΔTm (Nucleic Acid [5]): 0 | ΔTm (Nucleic Acid [6]): 0.2
